From ChEMBL document CHEMBL4024773, “The Magic of Crystal Structure-Based Inhibitor Optimization: Development of a Butyrylcholinesterase Inhibitor with Picomolar Affinity and in Vivo Activity” (J Med Chem, 2018) come the findings set out here.

What is called Ki is the dissociation constant of the complex between target and ligand, obtained from inhibition or displacement. For orientation: CC50 means the concentration at which the toxic effect on the cells reaches its halfway point. Read a high CC50 as lower toxicity to the cells. By half-life is commonly meant how long it takes for the measured level to halve. A high value points to slow loss. For orientation: Papp B→A means how fast a substance crosses the layer from the basolateral side. One may read the Papp A→B as the apparent permeability from the apical to the basolateral side of a cell layer. A word on the IC50: it is the concentration that inhibits the measured activity by half. For orientation: efflux ratio means a quotient of directional permeabilities that is used to spot active efflux.

The target in data set [1] is T1, Cholinesterase (Homo sapiens, UniProt P06276). As to conditions: 5 to 10 nM.
T1 sequence (P06276 whole entry): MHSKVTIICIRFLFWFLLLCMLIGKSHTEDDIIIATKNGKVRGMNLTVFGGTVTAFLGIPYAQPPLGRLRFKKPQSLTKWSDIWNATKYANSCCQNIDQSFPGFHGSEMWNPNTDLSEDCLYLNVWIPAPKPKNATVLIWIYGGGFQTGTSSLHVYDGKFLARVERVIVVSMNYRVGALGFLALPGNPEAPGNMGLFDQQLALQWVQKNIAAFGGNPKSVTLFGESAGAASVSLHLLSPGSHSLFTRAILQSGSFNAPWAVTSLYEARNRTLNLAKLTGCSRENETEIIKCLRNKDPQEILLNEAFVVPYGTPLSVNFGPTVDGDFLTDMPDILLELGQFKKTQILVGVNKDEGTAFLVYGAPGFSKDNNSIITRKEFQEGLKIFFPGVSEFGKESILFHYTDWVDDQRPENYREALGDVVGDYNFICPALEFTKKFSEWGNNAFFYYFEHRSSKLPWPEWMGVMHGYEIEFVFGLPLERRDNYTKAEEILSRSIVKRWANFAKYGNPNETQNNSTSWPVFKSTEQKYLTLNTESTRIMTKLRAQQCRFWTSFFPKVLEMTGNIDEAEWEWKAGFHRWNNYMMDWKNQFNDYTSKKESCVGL
Data set [2] is described as follows: Drug uptake in Wistar Han rat plasma at 10 mg/kg, ip after 1 hr by LC-MS/MS analysis. It counts as ADME, organism-based.
For data set [3] the following is noted: human, hepatocytes, 2 h.
The target of data set [4] is T1, Cholinesterase. Nature of the data set: Competitive inhibition of recombinant human BChE using butyrylthiocholine iodide as substrate at pH 8 by stopped flow assay.
Data set [5] can be described thus: Apparent intrinsic clearance in cryopreserved human hepatocytes assessed per million cells at 1 uM after 120 mins by HPLC-MS/MS analysis. It counts as ADME, cell-based, Hepatocyte. As to conditions: 2 h. An outline of the steps: (§1)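 Flurazepam, naloxone and propranolol, which are high-extraction […] references, served as positive controls.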
A short description of data set [6]: Stability of the compound in human plasma assessed as compound remaining at 1 uM after 120 mins by HPLC-MS/MS analysis. It counts as ADME, cell-free. Conditions: read-out: Stability.
Data set [7] is described as follows: in vitro. Conditions: human, HepG2 cells.
The nature of data set [8]: Drug metabolism in cryopreserved human hepatocytes assessed as (+/-)-N-((1-(2,3-Dihydro-1H-inden-2-yl)piperidin-3-yl)methyl)-N-(2-(methylamino)ethyl)-2-naphthamide dihydrochloride formation at 1 uM after 120 mins by HPLC-MS/MS analysis. It counts as ADME, cell-based, Hepatocyte. Conditions: 2 h. An outline of the steps:
as §1

The test system of data set [9] is Mus musculus. The data set is described as follows: Toxicity in Albino Swiss CD-1 mouse assessed as reduction in locomotor activity by measuring number of light beam crossings at 30 mg/kg, ip measured at 24 to 30 mins post dose. It counts as organism-based. As to conditions: in vivo. An outline of the steps: (§2)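 Mice were given 30 mg/kg intraperitoneally, the same dose used in the Morris water-maze task. Safety was assessed with a locomotor activity test monitored over time, rotarod at 6, 18 and 24 rpm, and observation for acute cholinergic adverse signs.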

Data set [10] is described as follows: in vitro. As to conditions: human, SH-SY5Y cells.
Data set [11] can be described thus: Half life in cryopreserved human hepatocytes at 1 uM after 120 mins by HPLC-MS/MS analysis. It counts as ADME, cell-based, Hepatocyte. An outline of the steps:
as §1

A short description of data set [12]: Apparent permeability across basolateral to apical side in human Caco2 cells at 100 uM after 20 mins by fluorescein dye based HPLC-UV analysis. It counts as ADME, cell-based. As to conditions: Caco-2. An outline of the steps: (§3)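 Caco-2 permeability (Papp) was measured bidirectionally, absorptive apical-to-basolateral and eliminatory basolateral-to-apical. The efflux ratio was calculated as Papp(B–A)/Papp(A–B).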
In general terms: Caco-2 monolayers are a common model of the intestinal barrier.

For data set [13], the system named is Brain. Conditions: rat, in vivo, ip, 10 mg/kg, 1 h.
Data set [14] is described as follows: Apparent permeability across apical to basolateral side in human Caco2 cells at 100 uM after 20 mins by fluorescein dye based HPLC-UV analysis. It counts as ADME, cell-based. Conditions: Caco-2. An outline of the steps: as §3
Data set [15] concerns Mus musculus. Nature of the data set: Toxicity in Albino Swiss CD-1 mouse assessed as motor impairment at 30 mg/kg, ip using rod revolving at 6, 18, or 24 rpm after 60 mins by rotarod test. It counts as organism-based. As to conditions: in vivo, 1 h. An outline of the steps:
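Rotarod test in mice given 30 mg/kg intraperitoneally, the dose used in the water maze tests. Motor performance recorded at rod speeds of 6, 18 and 24 rpm.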
On the technique in general: Falling from the rotarod earlier than controls is read as motor impairment.

Data set [16] can be described thus: Half life in human plasma at 1 uM by HPLC-MS/MS analysis. It counts as ADME, cell-free.
Data set [17] concerns Mus musculus. Nature of the data set: Reversal of scopolamine-induced hyperlocomotion in C57BL/6J mouse assessed as speed of swimming at 30 mg/kg, ip administered 60 mins prior to test post scopolamine challenge measured on day 7 by Morris water maze test (reference value: 0.20 meter/s). It counts as functional.
The test system of data set [18] is Mus musculus. Nature of the data set: Toxicity in Albino Swiss CD-1 mouse assessed as acute adverse cholinergic effects at 30 mg/kg, ip. It counts as organism-based. As to conditions: in vivo. An outline of the steps: as §2
Data set [19] in a line: Protein binding in human plasma at 10 uM after 4 hrs by HPLC-MS/MS analysis. It counts as ADME, cell-free. As to conditions: read-out: PPB (converted).
A short description of data set [20]: Ratio of drug level in brain to plasma in Wistar Han rat at 10 mg/kg, ip after 1 hr by LC-MS/MS analysis. Conditions: read-out: BPR. It counts as ADME, organism-based. An outline of the steps:
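Rats received a single intraperitoneal injection of 10 mg/kg. Brain tissue (µg/kg) and blood plasma (µg/L) concentrations were measured 1 h later and reported as mean ±SEM. The brain-to-plasma ratio was calculated from these concentrations.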

A short description of data set [21]: Drug level in cryopreserved human hepatocytes treated with HCl salt of (+/-)-N-((1-(2,3-Dihydro-1H-inden-2-yl)piperidin-3-yl)methyl)-N-(2-(dimethylamino)ethyl)-2-naphthamide Dichloride at 1 uM after 120 mins by HPLC-MS/MS analysis. It counts as ADME, cell-based, Hepatocyte. As to conditions: 2 h. An outline of the steps: as §1
Data set [22] concerns the target T1, Cholinesterase. Nature of the data set: Inhibition of recombinant human BChE using butyrylthiocholine iodide as substrate preincubated for 300 secs followed by substrate addition measured for 1 min by Ellman's method. A general note: DTNB colorimetry detects thiols as they appear.
Data set [23] has as its target T2, Acetylcholinesterase (Mus musculus, UniProt P21836).
T2 sequence (P21836 whole entry): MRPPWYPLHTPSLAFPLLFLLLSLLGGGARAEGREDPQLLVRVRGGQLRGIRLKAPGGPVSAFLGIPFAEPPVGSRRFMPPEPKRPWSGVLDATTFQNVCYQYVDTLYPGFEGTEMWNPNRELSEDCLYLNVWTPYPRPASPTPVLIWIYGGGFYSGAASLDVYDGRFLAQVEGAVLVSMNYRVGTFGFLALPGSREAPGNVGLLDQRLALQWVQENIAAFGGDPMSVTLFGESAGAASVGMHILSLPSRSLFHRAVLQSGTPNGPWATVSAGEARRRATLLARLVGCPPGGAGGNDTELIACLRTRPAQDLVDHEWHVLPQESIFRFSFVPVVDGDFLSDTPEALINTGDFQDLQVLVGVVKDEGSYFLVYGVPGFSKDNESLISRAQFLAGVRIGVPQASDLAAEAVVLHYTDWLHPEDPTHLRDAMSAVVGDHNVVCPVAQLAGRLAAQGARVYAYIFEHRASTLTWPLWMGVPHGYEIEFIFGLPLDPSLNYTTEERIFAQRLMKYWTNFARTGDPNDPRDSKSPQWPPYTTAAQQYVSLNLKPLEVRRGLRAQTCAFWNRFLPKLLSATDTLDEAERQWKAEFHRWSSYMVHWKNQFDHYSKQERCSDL
Nature of the data set: Inhibition of mouse AChE using acetylthiocholine iodide as substrate preincubated for 300 secs followed by substrate addition measured for 1 min by Ellman's method. An outline of the steps:
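Inhibition of murine AChE measured by the Ellman method with acetylthiocholine iodide as substrate. IC50 determined only where inhibition reached at least 50% at 10 µM. Otherwise recorded as IC50 >10 µM.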

The nature of data set [24]: Efflux ratio of apparent permeability from basolateral to apical side over apical to basolateral side in human Caco2 cells. It counts as ADME, cell-based. Conditions: Caco-2.
Data set [25] has as its target Butyrylcholinesterase (Rattus norvegicus) (UniProt Q9JKC1). As to conditions: 300 uM.
Data set [26] deals with Mus musculus. Nature of the data set: Reversal of scopolamine-induced memory impairment in C57BL/6J mouse assessed as decrease in traveled distance to reach the escape platform at 10 mg/kg, ip administered 60 mins prior to test post scopolamine challenge measured on day 7 by Morris water maze test. It counts as functional, organism-based.
The test system of data set [27] is Mus musculus. The data set is described as follows: Reversal of scopolamine-induced memory loss in C57BL/6J mouse assessed as decrease in escape latency time at 10 mg/kg, ip administered 60 mins prior to test post scopolamine-challenge measured on day 7 by Morris water maze test. It counts as functional, organism-based.
Data set [28] relates to Mus musculus. The data set is described as follows: Reversal of scopolamine-induced hyperlocomotion in C57BL/6J mouse assessed as speed of swimming at 10 mg/kg, ip administered 60 mins prior to test post scopolamine challenge measured on day 7 by Morris water maze test (reference value: 0.20 meter/s). It counts as functional.

The source made the active and inactive calls. The calls are words filed in the database; no cut-off is given here.

Butyrylcholinesterase (Rattus norvegicus), sequence (Q9JKC1 as listed by the source): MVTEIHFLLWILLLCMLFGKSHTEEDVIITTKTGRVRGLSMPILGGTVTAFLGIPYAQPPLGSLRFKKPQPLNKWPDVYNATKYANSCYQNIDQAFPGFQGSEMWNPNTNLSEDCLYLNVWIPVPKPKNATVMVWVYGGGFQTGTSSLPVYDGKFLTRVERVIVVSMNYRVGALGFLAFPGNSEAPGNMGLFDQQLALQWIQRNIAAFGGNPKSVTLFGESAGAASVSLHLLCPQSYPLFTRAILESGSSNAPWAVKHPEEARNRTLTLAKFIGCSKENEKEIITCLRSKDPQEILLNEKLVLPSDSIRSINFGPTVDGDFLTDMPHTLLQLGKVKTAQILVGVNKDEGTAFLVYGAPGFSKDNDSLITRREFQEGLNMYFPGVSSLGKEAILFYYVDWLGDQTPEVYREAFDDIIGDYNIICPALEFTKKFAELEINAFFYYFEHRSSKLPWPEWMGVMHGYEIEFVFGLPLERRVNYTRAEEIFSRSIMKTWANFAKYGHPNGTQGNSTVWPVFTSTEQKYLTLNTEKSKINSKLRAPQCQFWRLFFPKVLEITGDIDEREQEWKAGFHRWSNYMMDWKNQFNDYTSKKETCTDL

With `COCCN(CC1CCCN(C2Cc3ccccc3C2)C1)C(=O)c1ccc2ccccc2c1` (single isomer, unassigned; (+)), in data set [1], the deltaG is -11.9 kcal/mol.
For the compound `COc1cc2c(cc1OC)C(=O)C(CC1CCN(Cc3ccccc3)CC1)C2` (configuration not stated) [DONEPEZIL], in data set [2], the concentration at 1 h is 2 to 300 ng/mL.
Consider `CCN(CC)CCN1C(=O)CN=C(c2ccccc2F)c2cc(Cl)ccc21` [FLURAZEPAM], for which, in data set [3], the Stability result was “Unstable”.
As for `c1ccc2c(NCCCCCCCNc3c4c(nc5ccccc35)CCCC4)c3c(nc2c1)CCCC3`, in data set [4], the Ki amounted to 0.163 nM.
With `CN(C)CCN(CC1CCCN(C2Cc3ccccc3C2)C1)C(=O)c1ccc2ccccc2c1.Cl` (racemic), the “CLH(app)” value in [5] is under 8.2 µL/min. The remaining at 2 h, 1 µM in data set [6] was 76%. For the same compound, the CC50 at 24 h in data set [7] was 33900 nM. The Drug metabolism entry in [8] is on record as “Metabolite_Detected”. Besides, the Activity result is listed as “Toxic” in data set [9], “Non-Toxic” in data set [15], 0.18 meter/s in data set [17] and “Non-Toxic” in data set [18]. It took 6630 nM to reach half-maximal cytotoxicity in data set [10] (CC50 at 48 h). The half-life at 1 µM in data set [11] and in data set [16] was over 2 h each time. Besides, in [12], the Papp B→A at 20 min, 100 µM turned out to be 46.1 ×10⁻⁶ cm/s. The compound also gave a Drug uptake in data set [13] of 248 µg/kg. Also, the Papp A→B at 20 min, 100 µM in data set [14] was 28 ×10⁻⁶ cm/s. In addition, the concentration at 1 h in data set [2] is 169 ng/mL. Moreover, the fraction unbound at 4 h, 10 µM in data set [19] was 0.07. The Kp at 1 h in data set [20] is 1.47.
On to `CNCCN(CC1CCCN(C2Cc3ccccc3C2)C1)C(=O)c1ccc2ccccc2c1.Cl.Cl` (racemic), for which the Drug metabolism result in data set [21] was “Metabolite_Detected”. Also, the IC50 in data set [22] is 18 nM.
In the case of `COCCN(CC1CCCN(Cc2ccccc2)C1)C(=O)c1ccc2ccccc2c1` (racemic), the results for the IC50 in [23] and in data set [22] were over 10000 nM and 230 nM, respectively.
As to `O=c1cc(C(F)(F)F)c2ccc(O)cc2o1`, the Stability entry in data set [3] is “Unstable”.
On to `O=C(NCC1CCCN(Cc2ccccc2)C1)c1ccc2ccccc2c1` (racemic), for which the results for the IC50 in data set [23] and in [22] were over 10000 nM and 1440 nM, respectively.
On to `COC(=O)c1ccccc1-c1c2ccc(=N)cc-2oc2cc(N)ccc12.Cl` [RHODAMINE123], for which, in data set [12], the Papp B→A at 20 min, 100 µM stood at 7.7 ×10⁻⁶ cm/s. Also, in data set [14], the Papp A→B at 20 min, 100 µM is 1.1 ×10⁻⁶ cm/s. The efflux ratio in data set [24] stood at 7.3.
`COCCN(CC1CCN(Cc2ccccc2)CC1)C(=O)c1ccc2ccccc2c1`: the IC50 in data set [23] is over 10000 nM; in [22], 702 nM.
Consider `COCCN(CC1CCCN(Cc2ccccc2)C1)S(=O)(=O)c1ccc2ccccc2c1` (configuration not stated), for which the inhibition result in [25] was “Active”. The compound also returned an IC50 in [23] of over 10000 nM.
Regarding `CN(C)CCN(CC1CCCN(C2Cc3ccccc3C2)C1)C(=O)c1ccc2ccccc2c1` (racemic), in data set [23], the IC50 was over 10000 nM.
Turning to `COCCN(CC1CCCN(C2Cc3ccccc3C2)C1)C(=O)c1ccc2cc(Br)ccc2c1` (racemic), the IC50 in data set [23] was over 10000 nM; in [22], 410 nM.
For the compound `COc1cc2c(cc1OC)C(=O)C(CC1CCN(Cc3ccccc3)CC1)C2` (configuration not stated), the outcome in data set [26] and in data set [27] was Active.
Regarding `COCCCN(CC1CCCN(C2Cc3ccccc3C2)C1)C(=O)c1ccc2ccccc2c1` (racemic), the IC50 in data set [23] was over 10000 nM; in data set [22], 38.2 nM.
Taken in the same sequence, the figures for `O=C(NCC1CCCN(C2Cc3ccccc3C2)C1)c1cccc2ccccc12` (racemic) were over 10000 nM and 67 nM.
With `COc1cc2c(cc1OC)C(=O)C(CC1CCN(Cc3ccccc3)CC1)C2.Cl` (configuration not stated) [DONEPEZIL HYDROCHLORIDE], the Activity in data set [28] came out at 0.15 meter/s.
Regarding `O=C(NCC1CCCN(Cc2nc3ccccc3s2)C1)c1ccc2ccccc2c1` (racemic), the values for the IC50 in data set [23] and in data set [22] were over 10000 nM and 632 nM, respectively.
